# Compound activity deposited in PubChem BioAssay by several laboratories.
# MPTP inh: inhibitors of mitochondrial permeability transition pore | isolated mouse mitochondria, Ca2+ swelling absorbance, 30 min | inhibition, % at 10 µM | 360,000 tested, 1.4% active;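 active = inhibition of 50% or more, scaled per plate between neutral and stimulator controls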;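 also: 0% = DMSO wells given calcium and 100% = 1 mM EGTA wells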
# NR2E3 ag-1: activates human photoreceptor nuclear receptor NR2E3 | Q9Y5X4 | GST-NR2E3/biotin-RetCOR TR-FRET, 1536-well | inhibition of corepressor binding, % at 4.78 µM | 320,000 tested, 0.12% active | AID 2300;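 active = percent inhibition above the cutoff of mean plus 3 SD of all tested compounds, set per screening campaign, cut at about 20% in these data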;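 also: 0% = DMSO wells and 100% = biotin wells as full block of FRET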
# Target sequence (Q9Y5X4 whole entry, looked up): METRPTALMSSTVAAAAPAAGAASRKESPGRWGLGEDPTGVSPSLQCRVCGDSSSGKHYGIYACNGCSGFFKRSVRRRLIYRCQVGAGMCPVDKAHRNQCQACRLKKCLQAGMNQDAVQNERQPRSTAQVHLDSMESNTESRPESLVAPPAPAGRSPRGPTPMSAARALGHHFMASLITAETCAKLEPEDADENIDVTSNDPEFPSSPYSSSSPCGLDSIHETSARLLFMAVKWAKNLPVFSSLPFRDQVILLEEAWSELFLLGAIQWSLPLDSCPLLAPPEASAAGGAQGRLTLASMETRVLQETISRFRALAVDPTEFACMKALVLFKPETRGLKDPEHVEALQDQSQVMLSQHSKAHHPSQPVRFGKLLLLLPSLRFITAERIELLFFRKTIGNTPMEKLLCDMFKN
#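 Assay system: NR2E3–RetCOR corepressor complex. Quantity: 1.35 nM GST-NR2E3. Buffer or medium: pH 7.5 Tris-based buffer. Reagent: biotinylated RetCOR corepressor at 7 nM final. Schedule: 5 h at 4 °C. Detection: TR-FRET, emission read at 617 and 671 nm. Replicates: one well per compound, singlicate testing.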
# Jurkat NFkB inh: inhibitors of the PMA/ionomycin-induced NF-kB reporter in Jurkat cells; PMA/ionomycin-induced NF-kB luciferase reporter, luminescence; inhibition, % at 4 µM; 330,000 tested, 0.53% active; AID 435003; in the data active = inhibition above about 50%
# 697 NFkB inh: inhibitors of the PMA/ionomycin-induced NF-kB reporter in 697 B cells. 697 B-cell NF-kB luciferase reporter, 16 h. inhibition, % at 4 µM. 330,000 tested, 0.33% active; in the data active = inhibition above about 35%
# NR2E3 ag-2: agonists of human NR2E3 nuclear receptor. Q9Y5X4. CHO-S Gal4-NCOR/VP16-NR2E3 two-hybrid, luciferase. inhibition of corepressor binding, % at 3.98 µM. 360,000 tested, 0.35% active;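 active = inhibition above the mean of all tested compounds plus 3 SD, cut at about 70% in these data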;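 also: 0% = DMSO with NR2E3 transfected cells and 100% = cells lacking NR2E3 construct; higher means lower luciferase signal from less NR2E3 corepressor binding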
# aDG glyco up: increases alpha dystroglycan glycosylation | Pro5-aDG cells, alpha-DG glycosylation AlphaScreen (IIH6); 0% Pro5, 100% B10-LARGE cell signal | 360,000 tested, 0.22% active | activation, % at 10 µM;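 active = activation of at least 8% versus controls, or a plate z-score of at least 8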;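 also: Pro5 are CHO cells carrying HIG-tagged alpha-DG that lacks glycosylation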
# NR2E3 ag confirm: NR2E3 agonism confirmed in two-hybrid assay; CHO-S mammalian two-hybrid NR2E3-NCOR, luciferase luminescence; shares compounds with NR2E3 ag-2; 2,300 tested, 51% active; inhibition, % at 3.98 µM;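 active = average inhibition above a cutoff equal to the mean inhibition of all tested compounds plus one SD, cut at about 70% in these data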;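 also: 0% = DMSO in NR2E3 cells and 100% = DMSO in cells lacking NR2E3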
# VP16 counter: reduces GAL4-VP16 reporter signal in NR2E3 counterscreen | CHO-S GAL4-VP16 luciferase reporter, luminescence | shares compounds with NR2E3 ag-2 | 2,300 tested, 29% active | inhibition, % at 3.98 µM;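 active = mean inhibition above a cutoff equal to the average over all tested compounds plus one standard deviation, cut at about 70% in these data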;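 also: luciferase from a UAS reporter driven by GAL4-VP16 transactivation; 0% = DMSO with VP16-transfected cells and 100% = DMSO with cells lacking VP16; higher means less reporter light so more repression of VP16 activity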
# The depositor's hits bear a star; x = no result given. This is a sample that favours compounds with a hit; in the whole collection about 2.4% have one here.
SMILES,MPTP inh,NR2E3 ag-1,Jurkat NFkB inh,697 NFkB inh,NR2E3 ag-2,aDG glyco up,NR2E3 ag confirm,VP16 counter
C(=NN1CCCCCC1)c1ccc2ccccc2n1,0,x,x,x,95*,0,86*,68
O=C(COC(=O)/C=C/c1ccccc1[N+](=O)[O-])NCc1ccco1,-1,x,-1,-4,-28,0,x,x
O=Cc1cn(-c2ccccc2)nc1-c1cc2cc(O)ccc2oc1=O,0,4,1,6,5,0,x,x
C/C(CC(C)(C)C1CCCCC1)=N\NC(N)=S,0,2,30,18,81*,2,39,24
CCCN(C(=O)Cn1c(C(F)(F)F)nc2ccccc21)C1CCS(=O)(=O)C1 (stereo not given),0,1,12,7,-10,0,x,x
O=C(O)c1cc2c(N3CCC(Cc4ccccc4)CC3)ncnc2s1,-1,3,-11,-7,-3,0,x,x
COc1ccccc1CNS(=O)(=O)c1ccc2c(c1)CC(C)N2C(=O)C1CCC1 (stereo not given),34,-1,21,-57,72*,2,72*,58
CC1CCC(NC(=O)CN(C)CC(=O)Nc2ccc(F)cc2)CC1 (stereo not given),-2,3,-6,-18,2,0,x,x
COc1cc(-c2noc(CCCC(=O)Nc3ccc(C(N)=O)cc3)n2)cc(OC)c1OC,8,0,2,22,-30,0,x,x
Cn1nnnc1Sc1ncnc2scc(-c3ccccc3)c12,-2,0,-10,9,63,0,-18,10
COc1ccccc1NC(=O)c1cccc(N2C(=O)C3C4C=CC(C4)C3C2=O)c1 (stereo not given),-2,-3,-2,-19,-14,0,x,x
CC(=NNC(=S)N1CCCC1)c1ccccn1,-2,x,x,x,86*,-1,-2,8
Nc1ccc(C(=O)OCCCc2nc3cc4ccccc4cc3[nH]2)cc1,4,-2,1,-38,-29,0,x,x
O=C(c1cc(C(=O)N2CCOCC2)c2nc3ccccc3n2c1)c1cc(Cl)cc(Cl)c1O,3,-2,-3,19,-14,0,x,x
CCOc1ccc(-c2nc(CSCC(=O)NC3CCN(Cc4ccccc4)CC3)c(C)o2)cc1,0,x,x,x,12,5,x,x
C/C(Cl)=C\Cn1c(O)c(N=NC(N)=S)c2ccccc21,0,1,9,11,24,2,x,x
O=c1cc(-c2ccccc2Cl)oc2c([N+](=O)[O-])c(O)cc(O)c12,11,6,6,-67,98*,0,99*,91*
O=C(Nc1ccc(Br)c2ccccc12)c1ccc2ccccc2c1O,39,38*,x,x,107*,0,99*,79*
CN(c1ccccc1)c1cc(=O)[nH]c(=O)[nH]1,-6,-1,-7,-26,4,0,x,x
O=S(=O)(c1cccc(Br)c1)N1CCN(c2ccnc3cc(Cl)ccc23)CC1,23,-1,8,22,64,0,65,60
CCN(CC)S(=O)(=O)c1ccc(N2CCOCC2)c(NS(=O)(=O)c2cc(C(C)(C)C)ccc2C)c1,7,1,1,20,50,0,66,-18
CC(=O)Nc1ccc(S(=O)(=O)NCCSCc2c(Cl)cccc2Cl)cc1,32,1,9,-7,62,1,71*,58
